Assay results taken from publication PMC8671219 (Arthritis & Rheumatology (Hoboken, N.j.), 2021).
Read-outs that look alike come from different tables or passages of the source.

How the values were obtained:
MRL/lpr mice = test: MRL/lpr in vivo model of SLE; set-up: species or system mouse
[1] = tested on: human plasmacytoid dendritic cells; test: Plasmacytoid DC stimulation with SLE neutrophil supernatants; format: cell-based; conditions: 200 nM preincubation; 24 hours; n = 5
Summary of the method: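 SLE patient neutrophils were induced to undergo NETosis with R837, and their supernatants were collected. Plasmacytoid DCs were FACS-sorted from the DC fraction of healthy-volunteer buffy coats. They were cultured in 40% neutrophil supernatant with or without 200 nM test compound for 24 hours. CD83 was measured by flow cytometry against isotype control; n = 5.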

[2] = tested on: active rheumatoid arthritis; conditions: patients with active RA and inadequate response to methotrexate; cited from earlier work
[3] = tested on: human PBMCs stimulated with SLE immune complexes; test: SLE-IC assay; format: cell-based; conditions: 100 nM, 24 hours
Summary of the method: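 SLE immune complexes were made by purifying IgG from plasma of an anti-RNP/anti-dsDNA-positive SLE patient and mixing it with apoptotic cells. Human PBMCs were stimulated with these complexes with or without 100 nM test compound for 24 hours. IFNα in supernatant was measured by ELISA, and RSAD2, USP18 and GBP1 by qRT-PCR as relative quantification. n = 5 donors; analysed by 2-way ANOVA.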

[4] = tested on: human RA fibroblast-like synoviocytes; test: Human RA-FLS assay; format: cell-based; conditions: 100 nM
Summary of the method: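 Human RA fibroblast-like synoviocytes were incubated with 100 nM test compound or vehicle before adding 0.1 ng/ml IL-1β. IL-6, IL-8 and MMP-1 in supernatants were measured by Meso Scale Discovery assay and expressed as percent of vehicle control, separately per donor.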

[5] = tested on: nuclear localization of IRF-5 in PBMCs; test: Monocyte IRF5 nuclear localization assay; format: cell-based, human; conditions: 100 nM, 2 hours
Summary of the method: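 Healthy-volunteer PBMCs were incubated with 100 nM test compound or none, then stimulated with R848 or SLE patient sera for 2 hours at 37°C. IRF-5 nuclear translocation was quantified by Amnis imaging cytometry.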

[6] = tested on: C-reactive protein (CRP) levels; conditions: healthy volunteers; modified-release 300 mg daily; day 14; cited from earlier work
[7] = tested on: rat collagen-induced arthritis; test: Rat collagen-induced arthritis model of RA; format: in vivo; conditions: rat CIA; PF-06650833 3 mg/kg twice daily or tofacitinib 10 mg/kg daily, oral, 7 days; vehicle 0.786 ± 0.043; mean ± SEM, n = 10
[8] = tested on: human primary cell cocultures (4H, LPS, SAg, BT, MyoF, /Mphg); test: BioMAP Diversity Plus Panel; format: cell-based; conditions: multicellular human primary cell systems
Summary of the method: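 An external provider ran BioMAP Diversity Plus profiling with each compound at the noted concentrations, scoring multiple end points per system. The systems were venular endothelial cells (4H), PBMC plus endothelial cells with LPS, PBMC plus endothelial cells with superantigen, B cells plus PBMC (BT), lung fibroblasts (MyoF), and macrophages plus venular endothelial cells. Etanercept and tofacitinib served as comparators.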

[9] = tested on: human B cells primed with IFNα and stimulated with R848; test: B cell maturation assay; format: cell-based
Summary of the method: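 Human B cells were isolated from Leukopaks and preincubated with 100 nM test compound, then given IFNα plus R848. Supernatants were harvested at 24 h for IL-6 and at 72 h for IL-10. Values are % of control; n = 6 donors, compared by paired t-test.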

[10] = tested on: human macrophages stimulated with ACPA immune complexes; test: Macrophage ACPA-IC induced TNFα assay; format: cell-based; conditions: 100 nM inhibitor, 11 donors, mean ± SEM
Summary of the method: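 Human macrophages from 11 donors were preincubated with 100 nM inhibitor and then stimulated with anti-citrullinated protein antibody immune complexes. TNF in supernatants was measured by immunoassay and expressed as % of DMSO-only treatment (mean ± SEM), compared by paired t-test.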

[11] = tested on: R848 induced TNF in human whole blood; test: Human whole blood cytokine release assay; format: cell-based
Summary of the method: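 Heparin-anticoagulated whole blood (human, mouse or rat), or PBMC derived from it, was incubated with test compound and then exposed to TLR ligand. Cytokines were measured by Meso Scale Discovery immunoassay. EC50 and Hill slope were fitted from concentration–response data, and free-drug potency was derived using measured protein binding values.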

[12] = tested on: pristane-induced lupus in BALB/c mice; test: Pristane in vivo model of SLE; set-up: species or system mouse
[13] = tested on: whole blood 21-gene IFN gene signature; test: Interferon signature modulation in Phase 1 MAD study in healthy volunteers; format: in vivo, human; conditions: 300 mg modified-release qd
Summary of the method: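 In a randomized, double-blind phase I multiple-ascending-dose study, healthy volunteers received modified-release test compound 300 mg once daily (n = 7) or placebo (n = 11) for 14 days. PAXgene whole blood was drawn on day 0 before the first dose and on day 14 before the last dose. RNA was sequenced, and an equally weighted 21-gene IFN signature was scored as percent change, day 14 versus day 0.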

## N#CN1CCCC(n2nc(-c3ccc(Oc4ccc(F)cc4F)cc3)c(C(N)=O)c2N)C1 (stereo not drawn) [PF‐06250112, reference compound]
MRL/lpr mice; 30 mg/kg PO qd
  all renal histologic pathology end points other than PAS area per tuft: significantly reduced
  autoantibody titers: significantly reduced

## CC[C@@H]1[C@H](F)C(=O)N[C@@H]1COc1nccc2cc(C(N)=O)c(OC)cc12 [PF‐06650833, 1‐{[(2S,3S,4S)‐3‐Ethyl‐4‐fluoro‐5‐oxopyrrolidin‐2‐yl]methoxy}‐7‐methoxyisoquinoline‐6‐carboxamide]
[1]
  pDC CD83 up-regulation induced by neutrophil DAMPs: significantly inhibited
[2]
  disease activity in phase II study: significant effects on disease activity
[3]; n = 5 donors
  IFNα release from PBMCs stimulated with SLE ICs: inhibited IFNα release in all donors
[3]; SLE ICs, PBMCs
  induction of 3 IFN-responsive genes (RSAD2, USP18, and GBP1): inhibited
[4]
  IL-1-induced cytokines in RA FLS: did not inhibit
  MMP induction by IL-1β in RA FLS: able to block
[4]; RA FLS
  cytokine and matrix metalloproteinase (MMP) release in response to all ligands profiled: substantially reduced
[5]; without compound 23.0 ± 13.0, n = 3
  nuclear localization of IRF-5 stimulated by R848: 6.8 ± 4.4%
[5]; without compound 38.6 ± 18.4, n = 12
  IRF-5 nuclear localization in response to SLE patient sera: 24.2 ± 13.0%
[6]
  CRP levels: statistically significant reductions
MRL/lpr mice; 200mg/kg in chow, 12-13 weeks
  C3 and IgG deposition by immunohistochemistry: significantly reduced
  anti-SSA: trends toward reductions
  anti-dsDNA: trends toward reductions
  anti-histone IgG: significantly reduced
  glomerular nephropathy: significantly reduced
  glomerular nuclear area by image analysis: significantly reduced
  glomerular tuft area by image analysis: significantly reduced
  histologic kidney inflammation: significantly reduced
  lymphadenopathy: significantly reduced
  splenomegaly: trends toward reductions
  tubular injury: trends toward reductions
[7]
  paw volume on day 7: 0.555 ± 0.034 mL
[8]
  BioMAP phenotypic profile of inflammatory readouts: greatest inhibition of inflammatory readouts in assays of innate immunity
[9]; 24 h, read-out: B cell IL-6 production, % of control
  activity at 0.1 µM: 50 ± 16.7%
[9]; 72 h, read-out: B cell IL-10 production, % of control
  activity at 0.1 µM: 41.3 ± 7.1%
[10]
  ACPA IC-induced TNF release, % of that seen with DMSO treatment alone: 57.5 ± 17.9%
[11]; read-out: EC50 values across the preclinical assays
  EC50: 2 to 10 nM
[11]; read-out: IC50 total, human whole blood R848 induced TNF
  IC50: 8.8 nM
[12]; 200mpk in chow weeks 8-20, control 7,693 ± 1,241
  anti-SSA IgG at week 20: 2,726 ± 494 units/ml
[12]; 200mpk in chow weeks 8-20, control 18,127 ± 7,902
  anti-RNP IgG at week 20: 3,730 ± 2,861 units/ml
[12]; kidney, week 20, pristane alone 1,252 ± 45, n = 8
  mean PAS area per tuft: 1,045 ± 47 μm^2
[13]
  subjects with negative change of IFN gene score between day 0 and day 14: 6 of 7
[13]; 14 days, n = 7, placebo +9.1%
  reduction of IFN gene signature, median percent change day 14 vs day 0: 28.8%
[13]; day 14
  difference in IFN gene signature change vs placebo: −37.9%

## C[C@@H]1CCN(C(=O)CC#N)C[C@@H]1N(C)c1ncnc2[nH]ccc12 [tofacitinib, reference compound]
[7]
  paw volume on day 7: 0.371 ± 0.044 mL
[8]
  BioMAP phenotypic profile of inflammatory readouts: no impact on assays of innate immunity

## Etanercept
[8]
  BioMAP phenotypic profile of inflammatory readouts: predominant activity in the myofibroblast‐ and macrophage‐containing assays
